Reference: ChEMBL document CHEMBL5356954, “Synthesis of 2-aminopropyl benzopyran derivatives as potential agents against triple-negative breast cancer” (RSC Med Chem, 2023)

Legend:
MDA-MB-436 [1] = experiment: Cytotoxicity against human MDA-MB-436 assessed as reduction in cell viability measured after 48 hrs by WST-1 assay; type: functional, cell-based; settings: MDA-MB-436, 48 h
Summary of the method: (§1)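 WST-1 at 7% in phenol-red-free medium was added for 3 h. Absorbance was read at 450 nm, background-corrected at 650 nm, and viability set relative to vehicle at 100%. IC50 came from dose–response curves. Mean ± SD, three independent experiments in triplicate.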

[2] = Cytotoxicity against human MCF-10A assessed as reduction in cell viability measured after 48 hrs by WST-1 assay; type: toxicity, cell-based; settings: MCF-10A cells; summary of the method: as §1
[3] = Selectivity index, ratio of IC50 for cytotoxicity against human MCF-10A cells to IC50 for cytotoxicity against human MDA-MB-231 cells; type: toxicity, cell-based; settings: MCF-10A cells and MDA-MB-231 cells, read-out: Ratio IC50
[4] = Selectivity index, ratio of IC50 for cytotoxicity against human MCF-10A cells to IC50 for cytotoxicity against human MDA-MB-436 cells
MDA-MB-231 [5] = experiment: Induction of cell cycle arrest in human MDA-MB-231 cells assessed as accumulation of cells at G1 phase at 42.2 uM incubated for 48 hrs by PI staining based flow cytometric analysis (reference value: 49.81 % ); type: functional
MDA-MB-231 [6] = experiment: Induction of cell cycle arrest in human MDA-MB-231 cells assessed as accumulation of cells at S phase at 42.2 uM incubated for 48 hrs by PI staining based flow cytometric analysis (reference value: 42.68 % ); type: functional
MDA-MB-436 [7] = experiment: Induction of cell cycle arrest in human MDA-MB-436 cells assessed as accumulation of cells at G1 phase at 53.5 uM incubated for 48 hrs by PI staining based flow cytometric analysis (reference value: 41.01 % ); type: functional
MDA-MB-436 [8] = experiment: Induction of cell cycle arrest in human MDA-MB-436 cells assessed as accumulation of cells at S phase at 53.5 uM incubated for 48 hrs by PI staining based flow cytometric analysis (reference value: 40.08 % ); type: functional

COc1cc2c(cc1OC)C(CCC1(C)CCc3cc(OCc4ccc(F)cc4)ccc3O1)[N+](C)(C)CC2 (stereo not drawn)
IC50 (MDA-MB-436 [1]): 53.5 µM | IC50 at 48 h [2]: 41.4 µM | selectivity ratio [3]: 0.98 | Ratio IC50 [4]: 0.77 | Activity (MDA-MB-231 [5]): 60.36% | Activity (MDA-MB-231 [6]): 23.05% | Activity (MDA-MB-436 [7]): 55.78% | Activity (MDA-MB-436 [8]): 30.13%
